# Measured values published in ChEMBL document CHEMBL5385915 (J Med Chem, 2024).
# Activity calls are given as the source filed them. The rule behind the calls is not given here.
# Tests used:
# [1] = test system: Mycolicibacterium smegmatis; assay: Antimycobacterial activity against Mycobacterium smegmatis MC(2)155 assessed as reduction in microbial growth incubated for 24 hrs by resazurin dye based assay; assay type: functional
# [2] = Lipophilicity, log P of the compound; assay type: physicochemical; conditions: octanol/water
# [3] = Metabolic stability in mouse hepatocyte assessed as intrinsic clearance measured upto 60 mins […] by LC-MS/MS analysis; assay type: ADME, cell-based; conditions: hepatocytes, 1 h
# How it was run: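 Mouse hepatocytes at 0.5 × 10^6 cells/mL incubated with 1 μM compound at 37 °C, sampled at 0, 10, 20, 30, 45 and 60 min. Disappearance with and without hepatocytes measured by LC-MS/MS; output is mean CLint and t1/2. Duplicate per compound, with up to three species-specific controls.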
# [4] = test system: Mycobacterium tuberculosis; assay: Bactericidal activity against Mycobacterium tuberculosis H37Rv incubated for 6 to 10 days by time kill assay; assay type: functional, organism-based; conditions: dose <= 96.0 µM, time 6-10 day
# How it was run: (§1)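 Time-kill: 2-fold dilutions 96–3 μM in CMM MOD2, 0.1% DMSO vehicle; start 1×10^6 CFU/mL, 37 °C, 200 rpm; sampled days 0, 2, 6, 10, 14; 10-fold dilutions spotted in triplicate on 7H10, counted after 3 weeks; three biological repeats; factorial ANOVA with Tukey post hoc.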
# [5] = test system: Mycobacterium tuberculosis; assay: Bactericidal activity against Mycobacterium tuberculosis H37Rv assessed as reduction in bacterial count at […] uM incubated for 6 days by time kill assay; assay type: functional; conditions: time 6 day; how it was run: as §1
# [6] = test system: Mycobacterium tuberculosis; assay: Bactericidal activity against Mycobacterium tuberculosis H37Rv assessed as reduction in bacterial count at […] uM incubated for 14 days by time kill assay; assay type: functional; conditions: time 14 day; how it was run: as §1
# [7] = test system: Mycobacterium tuberculosis; assay: Bactericidal activity against Mycobacterium tuberculosis H37Rv assessed as reduction in viable count at 96 uM incubated for 6 days by CV-AM staining based flow cytometry analysis; assay type: functional; conditions: time 6 day
# How it was run: (§2)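 H37Rv from time-kill wells (3–96 μM, 0.1% DMSO vehicle) at each time point, stained in quadruplicate 1 h, 37 °C, dark with 20 μM CV-AM and/or 20 μM Sytox Green; fixed 4% formaldehyde 1 h; flow cytometry (405/488 nm lasers); singlets gated by FSC area/height, quadrant gates P1–P4.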
# [8] = test system: Mycobacterium tuberculosis; assay: Bactericidal activity against Mycobacterium tuberculosis H37Rv assessed as reduction in viable count at 96 uM incubated for 10 days by CV-AM staining based flow cytometry analysis; assay type: functional; conditions: time 10 day; how it was run: as §2
# [9] = test system: Mycobacterium tuberculosis; assay: Bactericidal activity against Mycobacterium tuberculosis H37Rv assessed as reduction in viable count at 96 uM incubated for 14 days by CV-AM staining based flow cytometry analysis; assay type: functional; conditions: time 14 day; how it was run: as §2
# [10] = test system: Mycobacterium tuberculosis; assay: Bactericidal activity against Mycobacterium tuberculosis H37Rv assessed as reduction in viable count at 96 uM incubated for 14 days by sytox green staining based flow cytometry analysis; assay type: functional, organism-based; conditions: time 14.0 day; how it was run: as §2
# [11] = test system: Mycobacterium tuberculosis; assay: Bactericidal activity against Mycobacterium tuberculosis H37Rv assessed as reduction in viable count at 48 uM incubated for 6 days by sytox green staining based flow cytometry analysis; assay type: functional; conditions: time 6 day; how it was run: as §2
# [12] = test system: Mycobacterium tuberculosis; assay: Bactericidal activity against Mycobacterium tuberculosis H37Rv assessed as reduction in viable count at 48 uM incubated for 14 days by sytox green staining based flow cytometry analysis; assay type: functional; conditions: time 14 day; how it was run: as §2
# [13] = test system: Mycolicibacterium smegmatis; assay: Inhibition of macromolecule biosynthesis in Mycobacterium smegmatis assessed as reduction in incorporation of [3H]-thymidine in DNA at 0.75 times MIC incubated for 36 hrs; assay type: functional, organism-based
# [14] = test system: Mycolicibacterium smegmatis; assay: Inhibition of macromolecule biosynthesis in Mycobacterium smegmatis assessed as reduction in incorporation of [3H]-uridine in RNA at 0.75 times MIC incubated for 36 hrs; assay type: functional, organism-based
# [15] = test system: Mycolicibacterium smegmatis; assay: Inhibition of macromolecule biosynthesis in Mycobacterium smegmatis assessed as reduction in incorporation of [3H]-leucine in protein at 0.75 times MIC incubated for 36 hrs; assay type: functional, organism-based
# [16] = test system: Mycolicibacterium smegmatis; assay: Inhibition of macromolecule biosynthesis in Mycobacterium smegmatis assessed as reduction in incorporation of [3H]-diaminopimelic acid in peptidoglycan at 1 times MIC incubated for 6 hrs; assay type: functional, organism-based
# [17] = test system: Mycolicibacterium smegmatis; assay: Inhibition of cell wall biosynthesis in Mycobacterium smegmatis assessed as reduction in trehalose monomycolate accumulation at 0.5 to 5 times MIC incubated for 6 hrs in presence of [14C]acetate by MPA staining based TLC analysis; assay type: functional, organism-based
# [18] = test system: Mycolicibacterium smegmatis; assay: Inhibition of cell wall biosynthesis in Mycobacterium smegmatis assessed as reduction in trehalose dimycolate accumulation at 0.5 to 5 times MIC incubated for 6 hrs in presence of [14C]acetate by alpha-napthol staining based TLC analysis; assay type: functional, organism-based
# [19] = test system: Mycolicibacterium smegmatis; assay: Inhibition of mycolic acid biosynthesis in Mycobacterium smegmatis at 5 times MIC incubated for 12 hrs in presence of [14C]acetate by TLC based autoradiography analysis; assay type: functional, organism-based
# [20] = test system: Corynebacterium glutamicum; assay: Inhibition of mycolic acid biosynthesis in Corynebacterium glutamicum at 0.5 to 5 times MIC incubated for 6 hrs by TLC based autoradiography analysis; assay type: functional, organism-based
# [21] = test system: Corynebacterium glutamicum; assay: Inhibition of mycolic acid biosynthesis in Corynebacterium glutamicum pks13 at 0.5 to 5 times MIC incubated for 6 hrs by TLC based autoradiography analysis; assay type: functional, organism-based
# [22] = test system: Corynebacterium glutamicum; assay: Inhibition of mycolic acid biosynthesis in Corynebacterium glutamicum harboring MmpL3 at 0.5 to 5 times MIC incubated for 6 hrs by TLC based autoradiography analysis; assay type: functional, organism-based
# [23] = test system: Mycobacterium tuberculosis; assay: Antitubercular activity against drug-sensitive Mycobacterium tuberculosis H37Rv pTYOK assessed as inhibition of bacterial growth measured upto 3 days by luminometer based analysis; assay type: functional; conditions: 72 h, time <= 3 day
# [24] = test system: Mycobacterium tuberculosis; assay: Antitubercular activity against drug-sensitive Mycobacterium tuberculosis H37Rv assessed as inhibition of bacterial growth measured for 7 days by REMA analysis; assay type: functional; conditions: 168 h, time 7 day
# How it was run: (§3)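 REMA: 2-fold dilutions in CMM MOD2 medium, wells inoculated at 1×10^6 CFU/mL, 7 days at 37 °C with 200 rpm agitation; resazurin (0.02% w/v in PBS pH 7.4, 5% Tween 80) then 6 h at room temperature; OD570 vs vehicle; MIC99 by modified Gompertz function; three biological replicates.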
# [25] = test system: Mycobacterium tuberculosis; assay: Antitubercular activity against Mycobacterium tuberculosis 1192/015 assessed as inhibition of bacterial growth measured for 7 days by REMA analysis; assay type: functional; conditions: 1192/015, 168 h, time 7 day; how it was run: as §3
# [26] = Metabolic stability in mouse liver microsome assessed as intrinsic clearance measured upto 30 mins in presence of NADPH by LC-MS/MS analysis; assay type: ADME; conditions: liver microsomes, read-out: CLH
# How it was run: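 1 μM compound with 0.5 mg/mL mouse liver microsomes, with or without NADPH (1 mM), 37 °C, sampled at 0, 5, 10, 15 and 30 min. Parent loss followed by LC-MS/MS, giving mean CLint and t1/2. Two replicates per compound; up to three species-specific control compounds included.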
# [27] = Efflux ratio of permeability across basolateral to apical side over apical to basolateral side in human Caco-2 cells incubated for 2 hrs by LC-MS/MS analysis; assay type: ADME, cell-based
# [28] = Kinetic solubility in pH 7.4 PBS incubated for 5 mins by UV-spectrophotometry analysis; assay type: physicochemical; conditions: read-out: Kinetic_solubility
# How it was run: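 Compounds from 10 mM DMSO stock diluted in PBS pH 7.4 to a seven-point series (0.2–100 μM), final DMSO 1%, shaken 5 min at 25 °C. Turbidity read by UV at 620 nm; Log_S converted to solubility as S = 10^LogS. Nicardipine control; triplicate.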
# [29] = test system: HepG2; assay: Cytotoxicity against human HepG2 cells assessed as reduction in cell viability incubated for 24 hrs in presence of glucose by MTT assay; assay type: functional, cell-based; conditions: HepG2, 24 h
# [30] = test system: HepG2; assay: Cytotoxicity against human HepG2 cells assessed as reduction in cell viability incubated for 24 hrs in presence of galactose by MTT assay; assay type: functional, cell-based; conditions: HepG2, 24 h
# [31] = test system: Mycobacterium tuberculosis; assay: Bactericidal activity against Mycobacterium tuberculosis H37Rv assessed as reduction in viable count at 48 uM incubated for 6 days by CV-AM staining based flow cytometry analysis; assay type: functional; conditions: time 6 day; how it was run: as §2
# [32] = test system: Mycobacterium tuberculosis; assay: Bactericidal activity against Mycobacterium tuberculosis H37Rv assessed as reduction in viable count at 48 uM incubated for 10 days by CV-AM staining based flow cytometry analysis; assay type: functional; conditions: time 10 day; how it was run: as §2
# [33] = test system: Mycobacterium tuberculosis; assay: Bactericidal activity against Mycobacterium tuberculosis H37Rv assessed as reduction in viable count at 48 uM incubated for 14 days by CV-AM staining based flow cytometry analysis; assay type: functional; conditions: time 14 day; how it was run: as §2
# [34] = test system: Mycolicibacterium smegmatis; assay: Inhibition of cell wall biosynthesis in Mycobacterium smegmatis assessed as formation of cytoplasmic membrane phospholipids at 0.5 to 5 times MIC incubated for 6 hrs in presence of [14C]acetate by TLC based autoradiography analysis; assay type: functional, organism-based
smiles,measurement,setting,value
Brc1ccccc1CN1[C@H](CN2CCCC2)C[C@@H]1c1ccccc1 (racemic),MIC99,[1],30.5 µM
same,logP,[2],4.84
Clc1cc(Cl)cc([C@H]2C[C@@H](CN3CCCC3)N2Cc2ccccc2Br)c1 (racemic),MIC99,[1],14 µM
same,logP,[2],6.05
COCCNC[C@@H]1C[C@H](c2ccc(OC(F)(F)F)cc2)N1Cc1ccccc1OC(F)(F)F (racemic),MIC99,[1],29 µM
same,logP,[2],6.1
CNC[C@@H]1C[C@H](c2ccc(OC(F)(F)F)cc2)N1Cc1ccccc1OC(F)(F)F (racemic),logP,[2],6.14
same,intrinsic clearance (CLint),[3],< 60 µL/min/mg
same,Activity,[4],Dose-Dependent Effect
same,Activity,[5],3.28 log10CFU/ml
same,Activity,[6],3.99 log10CFU/ml
same,Activity,[7],0.043%
same,Activity,[8],0.08%
same,Activity,[9],0.011%
same,Activity,[10],Active
same,Activity,[11],0.027%
same,Activity,[12],0.068%
same,inhibition,[13],inactive
same,inhibition,[14],inactive
same,inhibition,[15],inactive
same,inhibition,[16],Active
same,inhibition,[17],Active
same,inhibition,[18],Active
same,inhibition,[19],Active
same,inhibition,[20],Active
same,inhibition,[21],Active
same,inhibition,[22],Active
C#CCNC[C@@H]1C[C@H](c2cc(Br)cc(Br)c2)N1Cc1ccccc1Br (racemic),MIC99,[1],100 µM
same,logP,[2],5.82
CC(C)NC[C@@H]1C[C@H](c2ccccc2)N1Cc1ccccc1OC(F)(F)F (racemic),MIC99,[1],87 µM
same,logP,[2],5.49
FC(F)(F)c1cc([C@H]2C[C@@H](CN3CCCC3)N2Cc2ccccc2Br)cc(C(F)(F)F)c1 (racemic),MIC99,[1],26 µM
same,logP,[2],6.6
same,MIC50,[23],6.9 µM
same,MIC99,[24],3.3 µM
same,MIC99,[25],19.1 µM
same,microsomal CLint,[26],> 150 µL/min/mg
same,intrinsic clearance (CLint),[3],< 60 µL/min/mg
same,efflux ratio at 2 h,[27],< 1
same,inhibition,[21],Active
same,inhibition,[22],Active
CN(C)C[C@@H]1C[C@H](c2cc(Br)cc(Br)c2)N1Cc1ccccc1Br (racemic),MIC99,[1],80 µM
same,logP,[2],5.97
FC(F)(F)Oc1ccc([C@H]2C[C@@H](CN3CCCC3)N2Cc2ccccc2OC(F)(F)F)cc1 (racemic),logP,[2],6.93
same,solubility kinetic at 5 min,[28],7 µM
same,microsomal CLint,[26],> 150 µL/min/mg
same,intrinsic clearance (CLint),[3],< 60 µL/min/mg
same,efflux ratio at 2 h,[27],< 1
same,inhibition,[21],Active
same,inhibition,[22],Active
COc1ccc([C@H]2C[C@@H](CN3CCCC3)N2Cc2ccccc2Br)cc1 (racemic),logP,[2],4.68
CC(C)NC[C@@H]1C[C@H](c2ccc(OC(F)(F)F)cc2)N1Cc1ccccc1OC(F)(F)F (racemic),MIC99,[1],23 µM
same,logP,[2],6.92
Brc1cc(Br)cc([C@H]2C[C@@H](CN3CCCC3)N2Cc2ccccc2Br)c1 (racemic),microsomal CLint,[26],> 150 µL/min/mg
same,intrinsic clearance (CLint),[3],< 60 µL/min/mg
same,IC50,[29],> 100 µM
same,IC50,[30],> 100 µM
same,Activity,[4],Dose-Dependent Effect
same,Activity,[5],0.79 log10CFU/ml
same,Activity,[6],1.9 log10CFU/ml
same,Activity,[31],0.067%
same,Activity,[32],0.065%
same,Activity,[33],0.066%
same,Activity,[10],Active
same,inhibition,[34],Active
same,inhibition,[21],Active
same,inhibition,[22],Active
FC(F)(F)c1ccc(C2CCN(C[C@@H]3C[C@H](c4ccccc4)N3Cc3ccccc3Br)CC2)cc1 (racemic),MIC99,[1],100 µM
same,logP,[2],7.58
CC(C)NC[C@@H]1C[C@H](c2ccc(OC(F)(F)F)cc2)N1Cc1ccccc1Br (racemic),MIC99,[1],23 µM
same,logP,[2],6.26
CC(C)NC[C@@H]1C[C@H](c2ccccc2)N1Cc1ccccc1Br (racemic),MIC99,[1],94 µM
same,logP,[2],4.82
FC(F)(F)Oc1ccc(C2CCN(C[C@@H]3C[C@H](c4ccccc4)N3Cc3ccccc3Br)CC2)cc1 (racemic),MIC99,[1],100 µM
same,logP,[2],8.14
